Test results from ChEMBL document CHEMBL2040740, “Synthesis and antitumor activity of formononetin nitrogen mustard derivatives” (Eur J Med Chem, 2012).
The source made the active and inactive calls. No cut-off for these calls is given here.

Key:
SH-SY5Y = test: Cytotoxicity against human SH-SY5Y cells after 72 hrs by MTT assay; type: functional, cell-based
Method in brief: (§1)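 Cells grown at 37 °C in 5% CO₂/95% air, in RPMI-1640 or DMEM with 10% neonatal bovine serum or 10% FBS. Exposed to a concentration series for 72 h, then MTT added for a further 4 h at 37 °C. Formazan dissolved in DMSO and absorbance read at 570 and 630 nm. Triplicate wells in three independent experiments; IC50 calculated by dose-effect analysis.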

HCT-116 [1] = test: Cytotoxicity against human HCT116 cells after 72 hrs by MTT assay; type: functional, cell-based; conditions: HCT-116, 72 h; method in brief: as §1
DU-145 = test: Cytotoxicity against human DU145 cells after 72 hrs by MTT assay; type: functional, cell-based; conditions: DU-145, 72 h; method in brief: as §1
HeLa [2] = test: Cytotoxicity against human HeLa cells after 72 hrs by MTT assay; type: functional, cell-based; method in brief: as §1
SGC-7901 = test: Cytotoxicity against human SGC7901 cells after 72 hrs by MTT assay; type: functional, cell-based; conditions: SGC-7901, 72 h; method in brief: as §1
HeLa [3] = test: Cell cycle arrest in human HeLa cells assessed as accumulation in G2/M phase after 48 hrs by flow cytometry; type: functional, cell-based
Method in brief: (§2)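 Cells exposed to test agent for 48 h, then harvested, washed twice in PBS and fixed in 75% ice-cold ethanol at least overnight. DNA content of 10,000 events analysed by flow cytometry, giving percentage of cells in each cycle phase versus vehicle control.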

HeLa [4] = test: Cell cycle arrest in human HeLa cells assessed as decrease in S phase cells at 3.75 to 15 uM after 48 hrs by flow cytometry; type: functional, cell-based; method in brief: as §2
HeLa [5] = test: Cell cycle arrest in human HeLa cells assessed as accumulation in G2/M phase at 15 uM after 48 hrs by flow cytometry relative to control; type: functional; method in brief: as §2
HeLa [6] = test: Induction of apoptosis in human HeLa cells assessed as early to mid apoptotic cells at 5 uM after 48 hrs by annexinV-FITC/PI staining-based flow cytometry (reference value: 2.93%); type: functional
Method in brief: (§3)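 After 48 h treatment, cells washed twice in cold PBS and resuspended in binding buffer at 1 × 10⁵ cells/mL. Stained with Annexin V-FITC and propidium iodide in the dark for 15 min at room temperature, then analysed by flow cytometry. Lower-right quadrant scored as early-mid apoptotic, upper-right as late apoptotic/necrotic. Experiments performed three times.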

HeLa [7] = test: Induction of apoptosis in human HeLa cells assessed as late apoptotic to necrotic at 5 uM after 48 hrs by annexinV-FITC/PI staining-based flow cytometry (reference value: 1.98%); type: functional; method in brief: as §3
HeLa [8] = test: Induction of apoptosis in human HeLa cells assessed as early to mid apoptotic cells at 10 uM after 48 hrs by annexinV-FITC/PI staining-based flow cytometry (reference value: 2.93%); type: functional; method in brief: as §3
HCT-116 [9] = test: Cell cycle arrest in human HCT116 cells assessed as accumulation in G2/M phase after 48 hrs by flow cytometry; type: functional, cell-based; method in brief: as §2
HCT-116 [10] = test: Cell cycle arrest in human HCT116 cells assessed as decrease in S phase cells at 2 to 8 uM after 48 hrs by flow cytometry; type: functional, cell-based; method in brief: as §2
HCT-116 [11] = test: Cell cycle arrest in human HCT116 cells assessed as accumulation in G2/M phase at 8 uM after 48 hrs by flow cytometry relative to control; type: functional; method in brief: as §2
HCT-116 [12] = test: Induction of apoptosis in human HCT116 cells assessed as early to mid apoptotic cells at 2 uM after 48 hrs by annexinV-FITC/PI staining-based flow cytometry (reference value: 1.62%); type: functional; method in brief: as §3
HCT-116 [13] = test: Induction of apoptosis in human HCT116 cells assessed as late apoptotic to necrotic cells at 2 uM after 48 hrs by annexinV-FITC/PI staining-based flow cytometry (reference value: 0.43%); type: functional; method in brief: as §3
HCT-116 [14] = test: Induction of apoptosis in human HCT116 cells assessed as early to mid apoptotic cells at 8 uM after 48 hrs by annexinV-FITC/PI staining-based flow cytometry (reference value: 1.62%); type: functional; method in brief: as §3
HCT-116 [15] = test: Induction of apoptosis in human HCT116 cells assessed as late apoptotic to necrotic cells at 8 uM after 48 hrs by annexinV-FITC/PI staining-based flow cytometry (reference value: 0.43%); type: functional; method in brief: as §3

SMILES | IC50 (SH-SY5Y) [µM] | IC50 (HCT-116 [1]) [µM] | IC50 (DU-145) [µM] | IC50 (HeLa [2]) [µM] | IC50 (SGC-7901) [µM] | other results
CCCOc1ccc2c(=O)c(-c3ccc(OC)c(N(CCCl)CCCl)c3)coc2c1 | 7.89 | 15.2 | 28.8 | 12.8 | > 100 | –
N[C@@H](Cc1ccc(N(CCCl)CCCl)cc1)C(=O)O [MELPHALAN] | 5.5 | 20.9 | 96.3 | 24 | 51 | –
COc1ccc(-c2coc3cc(OCc4ccccc4)ccc3c2=O)cc1N(CCCl)CCCl | 11.4 | 4.97 | 26.5 | 16.4 | 18.8 | –
COc1ccc(-c2coc3cc(OC4CCCCC4)ccc3c2=O)cc1N(CCCl)CCCl | 4.44 | 6.54 | 11.2 | 8.29 | 15.8 | Activity (HeLa [3]): Dose-dependent effect; Activity (HeLa [4]): Active; Activity (HeLa [5]): 21.33%; Activity (HeLa [6]): 3.06%; Activity (HeLa [7]): 3.27%; Activity (HeLa [8]): 8.83%
CCOc1ccc2c(=O)c(-c3ccc(OC)c(N(CCCl)CCCl)c3)coc2c1 | 11.9 | 8.47 | 23.9 | 10.7 | 13 | –
COc1ccc(-c2coc3cc(OCCC(C)C)ccc3c2=O)cc1N(CCCl)CCCl | 10.4 | 7.67 | 6.6 | 9.81 | 9.47 | –
CCC(C)Oc1ccc2c(=O)c(-c3ccc(OC)c(N(CCCl)CCCl)c3)coc2c1 (stereo not drawn) | 3.58 | 20.2 | 28.8 | 18.9 | 47.5 | –
C=CCOc1ccc2c(=O)c(-c3ccc(OC)c(N(CCCl)CCCl)c3)coc2c1 | 4.51 | 7.54 | 15.4 | 9.22 | 10.2 | –
COc1ccc(-c2coc3cc(OCCc4ccccc4)ccc3c2=O)cc1N(CCCl)CCCl | 3.84 | 8.05 | 7.57 | 17.8 | 11 | –
COc1ccc(-c2coc3cc(OC4CCCC4)ccc3c2=O)cc1N(CCCl)CCCl | 5.13 | 8.75 | 11.1 | 19.3 | 15.2 | –
COc1ccc(-c2coc3cc(O)ccc3c2=O)cc1N(CCCl)CCCl | 2.7 | 4.1 | 22.6 | 56.3 | 8.2 | –
COc1ccc(-c2coc3cc(OC(C)C)ccc3c2=O)cc1N(CCCl)CCCl | 2.17 | 3.8 | 19.5 | 12.5 | 9.21 | Activity (HCT-116 [9]): Dose-dependent effect; Activity (HCT-116 [10]): Active; Activity (HCT-116 [11]): 24.84%; Activity (HCT-116 [12]): 9.95%; Activity (HCT-116 [13]): 0.38%; Activity (HCT-116 [14]): 38.1%; Activity (HCT-116 [15]): 43.72%
C=C(C)COc1ccc2c(=O)c(-c3ccc(OC)c(N(CCCl)CCCl)c3)coc2c1 | 10.8 | 14.6 | 15.6 | 18.3 | 15.4 | –
COc1ccc(-c2coc3cc(O)ccc3c2=O)cc1 [FORMONONETIN] | > 100 | 61 | > 100 | 8.51 | 2.17 | –
COc1ccc(-c2coc3cc(OCC=C(C)C)ccc3c2=O)cc1N(CCCl)CCCl | 5.25 | 13.8 | 12.2 | 18 | 19.8 | –
COc1ccc(-c2coc3cc(OCc4ccc(C)cc4)ccc3c2=O)cc1N(CCCl)CCCl | 49.9 | 9.41 | 18.8 | 12.6 | 7.73 | –
COc1ccc(-c2coc3cc(OC4CCCCCC4)ccc3c2=O)cc1N(CCCl)CCCl | 2.08 | 5.72 | 10.1 | 8.85 | 14.3 | –
CCCCOc1ccc2c(=O)c(-c3ccc(OC)c(N(CCCl)CCCl)c3)coc2c1 | 16.3 | 17.1 | 8.28 | 11.8 | 11.8 | –
